# Source: PubChem BioAssay AID1381 (University of Pittsburgh Molecular Library Screening Center, 2008)
# Screen size: about 220,000 compounds; about 1,000 (0.45%) were called active.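 The calls were made as follows: active = plate z-score of nuclear minus cytoplasmic receptor signal below a set negative limit, without overly bright fluorescence or cell loss (cut at about -3.5 in these data, passing the limit was not always enough); inactive = the rest, inconclusive results apart.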 Shown is part of a subset that was picked to be rich in actives.
# Test: inhibitors of GR-EGFP nuclear translocation, primary screen, dynein cargo transport inhibitor project, imaging, high-content, 3617.4 mouse cells (AID 1381)
# Conditions: stimulated with dexamethasone, 1 µM
# Procedure, shortened: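 Also added – dexamethasone, 1.0 µM final · Buffer or medium – tet-free, stripped-serum medium · Schedule – induction 48 h, compound 1 h, agonist 30 min · Detection – formaldehyde fixation, Hoechst nuclear stain, 10x automated fluorescence imaging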
# [1] = measured here: cell count per field, at 20 µM
# [2] = measured here: cytoplasmic GR-EGFP intensity, at 20 µM, stronger effect = higher value
# [3] = measured here: nuclear GR-EGFP intensity, at 20 µM, stronger effect = lower value
# [4] = measured here: cell count per field, at 50 µM
# [5] = measured here: cytoplasmic GR-EGFP intensity, at 50 µM, stronger effect = higher value
# [6] = measured here: nuclear GR-EGFP intensity, at 50 µM, stronger effect = lower value
Structure (SMILES),"z-score (at 20 µM, stronger effect = lower value)",z-score [1],z-score [2],z-score [3],"z-score (at 50 µM, stronger effect = lower value)",z-score [4],z-score [5],z-score [6]
Cc1ccc(Cl)cc1N1CCN(C(=O)c2cccc3c(=O)c(C)c(-c4ccccc4)oc23)CC1,-0.56 (inactive),0.953,-0.179,-0.287,–,–,–,–
Cc1c(C(=O)Nc2ccccc2)sc2nc3n(c(=O)c12)CCCCC3,0.507 (inactive),0.149,-0.32,0.154,–,–,–,–
Cc1ccc(Cn2c(C)nc3c(c2=O)c2nc4ccccc4nc2n3Cc2ccco2)cc1,–,–,–,–,-4.55 (active),-0.433,0.482,-1.83
Cc1ccccc1NC(=S)Nc1cccc([N+](=O)[O-])c1,-0.523 (inactive),-0.0166,-0.193,-0.37,–,–,–,–
CCCc1nc2oc3c(=O)[nH]cnc3c2c2c1COC(C)(C)C2,-0.456 (inactive),0.775,-0.274,-0.288,–,–,–,–
C=CCOC(=O)C1=C[C@@H](c2ccccc2)C[C@@H](OCc2ccc(CO)cc2)O1,-0.243 (inactive),-0.581,-0.228,0.233,–,–,–,–
O=C(CSc1ccccc1F)NC1CCS(=O)(=O)C1 (stereo unspecified),-0.432 (inactive),0.683,-0.305,0.2,–,–,–,–
COCCn1c(C)cc(C(=O)COC(=O)/C=C/c2cccc(OC)c2)c1C,-0.49 (inactive),0.119,-0.317,-0.136,–,–,–,–
O=[N+]([O-])c1ccc(NCCCN2CCOCC2)c(Cl)c1,0.346 (inactive),-0.149,0.0336,0.676,–,–,–,–
O=C1/C(=C\c2cccnc2)CN(Cc2ccccc2)C/C1=C\c1cccnc1,-3.59 (active),-0.00204,0.672,-2.16,–,–,–,–
CCN(CC)S(=O)(=O)c1ccc2c3c(cccc13)C(=O)S2,–,–,–,–,-0.224 (inactive),0.583,-0.26,-0.962
Cc1ccc(S(=O)(=O)C2C(=O)NC3(C)CC2c2ccccc2O3)cc1 (stereo unspecified),-0.689 (inactive),-0.187,-0.199,-0.503,–,–,–,–
O=C(/C=C/Sc1ncn[nH]1)c1ccc(Cl)cc1,-3.98 (active),0.0934,1.02,-1.6,–,–,–,–
O=C(CCCOc1ccccc1)NCc1ccco1,0.563 (inactive),-0.922,-0.00359,0.541,–,–,–,–
COc1cccc(C(=O)Oc2cc(C)[nH]c(=O)c2[N+](=O)[O-])c1,1.66 (inactive),-1.05,-0.136,0.869,–,–,–,–
O=C1c2ccccc2NC(c2ccccn2)N1NS(=O)(=O)c1ccccc1 (stereo unspecified),-1.12 (inactive),1.24,-0.348,-0.844,–,–,–,–
O=C(CSc1nnc(-c2cccnc2)n1Cc1ccco1)c1ccc(Cl)cc1,-0.358 (inactive),-0.0648,-0.209,-0.055,–,–,–,–

Structure (SMILES),"z-score (at 20 µM, stronger effect = lower value)",z-score [1],z-score [2],z-score [3],"z-score (at 50 µM, stronger effect = lower value)",z-score [4],z-score [5],z-score [6]
CC(=O)c1cc(C#N)c(SCC(=O)Nc2nccs2)nc1C,0.633 (inactive),-0.767,-0.205,1,–,–,–,–
CCc1cccc(NC(=O)CCC(=O)O)c1,0.674 (inactive),-0.0336,-0.309,-0.143,–,–,–,–
O=S1(=O)CCC(NC(=S)SCc2ccccc2Br)C1 (stereo unspecified),-3.97 (active),-0.868,1.57,-1.78,–,–,–,–
O=c1[nH]c(N2CCN(Cc3ccc4c(c3)OCO4)CC2)nc2c1CCCC2,-1.03 (inactive),2.27,-0.309,-0.0483,–,–,–,–
Cn1c2ccccc2c(=O)c2c(=O)n(Cc3ccco3)c(COc3ccccc3)nc21,0.301 (inactive),-0.271,-0.198,0.291,–,–,–,–
O=C(/C=C/c1cnc2ccccc2n1)NC1CCCCCC1,0.072 (inactive),-0.372,-0.262,-0.0867,–,–,–,–
Cc1ccnc(N2CCN(C(=O)CSc3nc4ccccc4nc3N3CCCCC3)CC2)c1,-1.05 (inactive),0.232,-0.187,-0.257,–,–,–,–
Cc1ccc(CN2CCC(N3CCC(C(=O)NCC4CCCO4)CC3)CC2)o1 (stereo unspecified),0.0309 (inactive),-0.115,-0.27,0.507,–,–,–,–
C[C@H](NC(=O)OC(C)(C)C)c1nnc(SCC(N)=O)o1,0.077 (inactive),-0.312,-0.175,0.307,–,–,–,–
CC1(C)COC(c2cccn2Cc2ccccc2Cl)=N1,-0.905 (inactive),0.489,-0.115,0.38,–,–,–,–
Cc1cc(NC(=O)CSc2nc3cc(Cl)ccc3c(=O)n2Cc2ccco2)no1,2.31 (inactive),-1.55,-0.306,1.39,–,–,–,–
COc1ccc(CCNC(=O)C(Sc2ccccn2)c2ccccc2)cc1OC (stereo unspecified),1.23 (inactive),-0.867,-0.00233,0.852,–,–,–,–
O=C(CCl)N(Cc1cccc([N+](=O)[O-])c1)c1cccc(Cl)c1,-4.69 (active),-1.23,2.38,-2.48,–,–,–,–
CC(C)CNc1ncnc2c1cnn2Cc1ccc(Cl)cc1,-0.416 (inactive),0.999,-0.294,-0.416,–,–,–,–
CCCN(c1ccc(C)cc1)c1nc(=O)c2cccnc2s1,0.0477 (inactive),0.0213,-0.295,0.0592,–,–,–,–
O=C(NCCOCc1ccc(Cl)cc1)c1ncn[nH]1,0.731 (inactive),-0.271,-0.00295,0.605,–,–,–,–
Nc1ncnc(Nc2cccc(Cl)c2Cl)n1,-1.6 (inactive),0.756,-0.225,-1.2,–,–,–,–
